According to PubChem BioAssay:
Calls of active or inactive are those of the source.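 Rule for the calls, unless noted: active = viability at or below 10% of carrier control in both of two separate runs; inconclusive = viability at or below 10% in only one of the two runs; inactive = the rest.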

Legend:
[1] = SK-BR-3 cell growth inhibitors, pilot screen, 24 h, human (AID 572); conditions: SK-BR-3 viability, CellTiter-Glo luminescence, at 10 µM, stronger effect = lower value;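 note: compound exposure lasted between 18 and 24 h rather than exactly 24 h; 100% = carrier-treated control wells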
[2] = HUVEC growth inhibition – cell-based, human, primary screen (AID 575;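 active = viability at or below 30% in both replicate assays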;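 note: 100% = median of untreated cell wells with 0.1% DMSO on each plate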); conditions: HUVEC proliferation, CellTiter-Glo luminescence, 72 h; at 10 µM; stronger effect = lower value
Outline: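 Assay system: primary human umbilical vein endothelial cells / Buffer or medium: endothelial basal medium with 2% FBS plus growth supplements / Compound dosing: one dose, 10 µM final, 0.1% DMSO / Timing: 72 h treatment at 37 °C / Signal: CTG luminescence / Benchmarks: 32 DMSO-only cell-control wells (high), 32 MePR drug-control wells (low) per plate / Plate: collagen-coated 384-well format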

[3] = growth inhibitors of H69AR lung tumor, primary screen, human, duplicate replicates (AID 580;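 active = viability at or under a set limit in both replicates, limit being median viability minus 3 SD, cut at about 48% in these data, passing the limit was not always enough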;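 note: 100% = mean luminescence of untreated wells and 0% = no signal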); conditions: H69AR lung tumor cells viability, ATP luminescence, 72 h; at 10 µM; stronger effect = lower value
[4] = reversal of MRP1-mediated doxorubicin resistance, pilot screen, H69AR cells, doxorubicin co-treatment (AID 601;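 active = viability loss from added drug above about 55%, and viability with drug at most 40%, in both replicates, limit read from the data, passing the limit was not always enough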); conditions: CellTiter-Glo, 72 h, at 10 µM; for differential viability (reversal): stronger effect = higher value
[5] = 384-well plate pilot, post-Golgi transport modulator project, inhibition of yeast transport mutant growth (AID 636; in the data active = inhibition above about 31%); conditions: absorbance 615 nm, about 18 h, stronger effect = higher value
[6] = growth suppression of yeast trafficking mutant, preliminary HTS, modulators of trafficking downstream of Golgi apparatus project, 1536-format plate, OD 615 nm (AID 637; in the data active = inhibition above about 30%); conditions: yeast transport mutant growth, absorbance 615 nm, 18 h; stronger effect = higher value
[7] = H69AR cells + 2 uM doxorubicin, measured here: viability with 2 uM doxorubicin, stronger effect = lower value
[8] = H69AR cells, compound alone cytotoxicity

Row | Compound | viability [1] | viability [2] | viability [3] | differential viability (reversal) ([4]; H69AR cells + 2 uM doxorubicin) | viability [4, 7] [%] | viability [4, 8] [%] | inhibition [5] | inhibition [6]
1 | CC(=O)c1cccc(NC(=O)NCc2ccco2)c1 | 93% (inactive) | 93.9% (inactive) | 85.7% (inactive) | -0.48% (inactive) | 86.2 | 85.7 | -4.79% (inactive) | 2.36% (inactive)
2 | CCOC(=O)c1ccc(N(CC(=O)NC2CCCC2)C(=O)CNC(=O)c2ccco2)cc1 | 90% (inactive) | 95.4% (inactive) | 93.9% (inactive) | 1.51% (inactive) | 92.4 | 93.9 | 0.13% (inactive) | -2.46% (inactive)
3 | c1ccc2c(NC3CCCC3)nnc(NC3CCCC3)c2c1 | 60% (inactive) | 83.1% (inactive) | 91.4% (inactive) | 1.81% (inactive) | 89.6 | 91.4 | -0.92% (inactive) | -7.46% (inactive)
4 | CC1CCCCC1NC(=O)COc1ccc(-n2cnnn2)cc1 (centres undefined) | 100% (inactive) | 103% (inactive) | 101% (inactive) | -0.38% (inactive) | 101 | 101 | 0% (inactive) | 0.73% (inactive)
5 | COc1cccc2sc(NC(=O)c3ccc(S(=O)(=O)N4CCOCC4)cc3)nc12 | 113% (inactive) | 85.5% (inactive) | 86.7% (inactive) | 16.8% (inactive) | 69.8 | 86.7 | -7.16% (inactive) | -8.18% (inactive)
6 | CCCn1c(SCC(=O)NC(=O)NCc2ccco2)n[nH]c1=O | 101% (inactive) | 90.4% (inactive) | 96.6% (inactive) | 1.45% (inactive) | 95.1 | 96.6 | -2.8% (inactive) | -3.64% (inactive)
7 | O=C1CC(c2ccccc2)NC(=O)N1 (centres undefined) | 78% (inactive) | 105% (inactive) | 98.8% (inactive) | 2.63% (inactive) | 96.1 | 98.8 | -7.26% (inactive) | -0.36% (inactive)
8 | COCCn1nnnc1C(c1ccccc1OC)N1CCc2ccccc2C1 (centres undefined) | 119% (inactive) | 103% (inactive) | 82.1% (inactive) | -6.74% (inactive) | 88.8 | 82.1 | -8.24% (inactive) | -6.36% (inactive)
9 | COCc1nnc(SCC(=O)NC(C)c2ccccc2)n1-c1ccccc1 (centres undefined) | 84% (inactive) | 101% (inactive) | 100% (inactive) | -5.31% (inactive) | 105 | 100 | -4.66% (inactive) | 1.27% (inactive)
10 | c1ccc(-c2cnc(CSc3ncnc4sccc34)o2)cc1 | 94% (inactive) | 90.7% (inactive) | 96.9% (inactive) | 14.7% (inactive) | 82.2 | 96.9 | -5.68% (inactive) | -5.82% (inactive)
11 | CNC(=O)Oc1ccc2c(c1)[C@]1(C)CCN(C)[C@@H]1N2C | 112% (inactive) | 104% (inactive) | 93.9% (inactive) | -7% (inactive) | 101 | 93.9 | -3.12% (inactive) | 2% (inactive)
12 | CCCNC(=O)NC1C(NC(=O)NCCC)N(C)C(=O)N1C (centres undefined) | 86% (inactive) | 104% (inactive) | 105% (inactive) | 14.2% (inactive) | 90.7 | 105 | -1.04% (inactive) | -0.49% (inactive)
13 | Cc1ccc2nc(C(F)(F)F)c(C#N)c(N)c2c1 | 50% (inactive) | 78.9% (inactive) | 71.3% (inactive) | -43.8% (inactive) | 115 | 71.3 | -4.38% (inactive) | 6.55% (inactive)
14 | COc1cc2c(cc1OC)CN(C(=O)COc1ccc(C)c(C)c1)CC2 | 94% (inactive) | 91.4% (inactive) | 83.9% (inactive) | -5.58% (inactive) | 89.5 | 83.9 | -7.95% (inactive) | 1.29% (inactive)
15 | O=C(Cc1cccs1)N(c1ccccc1)C1C=CS(=O)(=O)C1 (centres undefined) | 118% (inactive) | 107% (inactive) | 106% (inactive) | 28.9% (inactive) | 76.7 | 106 | -3.07% (inactive) | -1.64% (inactive)
16 | Cc1ccc(S(=O)(=O)NCC(c2cccnc2)N(C)C)cc1 (centres undefined) | 96% (inactive) | 109% (inactive) | 95.1% (inactive) | -8.1% (inactive) | 103 | 95.1 | -5.75% (inactive) | 1.82% (inactive)
17 | Cc1cc(/C=N\O)c(C)n1-c1ccncc1 | 120% (inactive) | 83.8% (inactive) | 91.4% (inactive) | -5.03% (inactive) | 96.4 | 91.4 | -7.26% (inactive) | -0.32% (inactive)
18 | CCOC(=O)c1sc(NC(=O)CSc2ncn(-c3ccccc3)n2)nc1C | 109% (inactive) | 97.5% (inactive) | 82.9% (inactive) | -5.19% (inactive) | 88.1 | 82.9 | -7.95% (inactive) | 3.09% (inactive)
19 | CN1CCc2c(sc3c2c(=O)n(-c2cccc(Cl)c2)c2nncn32)C1 | 102% (inactive) | 84.5% (inactive) | 95.8% (inactive) | -13.3% (inactive) | 109 | 95.8 | -2.6% (inactive) | -5.41% (inactive)
20 | O=C(CCn1c(=O)sc2ccccc21)NCc1ccc2c(c1)OCO2 | 75% (inactive) | 111% (inactive) | 99.9% (inactive) | 8.43% (inactive) | 91.5 | 99.9 | -0.81% (inactive) | -2.91% (inactive)
21 | O=C(COC(=O)C12CC3CC(CC(C3)C1)C2)NCc1ccco1 | 101% (inactive) | 98.5% (inactive) | 64.6% (inactive) | -21.4% (inactive) | 86 | 64.6 | -4.16% (inactive) | -3.93% (inactive)
22 | CC(CN1c2ccccc2Sc2ccccc21)N(C)C (centres undefined) | 88% (inactive) | 62.9% (inactive) | 92.2% (inactive) | 4.55% (inactive) | 87.7 | 92.2 | -2.73% (inactive) | -1.67% (inactive)
23 | Cc1[nH]nc2c1C(CCc1ccccc1)C(C#N)=C(N)O2 (centres undefined) | 104% (inactive) | 94.2% (inactive) | 90.2% (inactive) | -2.73% (inactive) | 92.9 | 90.2 | 4.11% (inactive) | 15.8% (inactive)
